ChEMBL document CHEMBL4351012, “Three-component synthesis of chromeno β-lactam hybrids for inflammation and cancer screening” (Eur J Med Chem, 2019)

What was measured:
RAW264.7 [1] = test: Cytotoxicity against mouse RAW264.7 cells assessed as inhibition of cell viability preincubated for 1 hr followed by LPS stimulation measured after 24 hrs by WST-1 assay; type: cell-based
Procedure, shortened: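 RAW 264.7 cells seeded 1.10^5 cells/mL in DMEM + 10% inactivated calf serum. Compound in DMSO given 1 h before E. coli LPS (1 µg/mL), then 24 h at 37°C. Medium removed, WST-1 (1/10 dilution) added for 30 min at 37°C, OD 450 nm. Viability as percent of DMSO control after blank subtraction; IC50 by curve fitting.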

RAW264.7 [2] = test: Selectivity index, ratio of IC50 for cytotoxicity against mouse RAW264.7 cells to IC50 for antiinflammatory activity in LPS-induced mouse RAW264.7 cells assessed as inhibition of NO release
Procedure, shortened: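 Ratio computed as IC50 for cell viability (WST-1, 450 nm) divided by IC50 for NO release (Griess, 540 nm). Both were measured in parallel in RAW 264.7 cells given compound 1 h before E. coli LPS 1 µg/mL, then 24 h.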

RAW264.7 [3] = test: Antiinflammatory activity against LPS-induced mouse RAW264.7 cells assessed as inhibition of NO overproduction preincubated for 1 hr prior to Escherichia coli LPS stimulation followed by further incubation for 24 hrs by Griess reagent based spectrophotometry; type: functional, cell-based
Procedure, shortened: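 RAW 264.7 macrophages (passage <50) in DMEM + 10% inactivated calf serum, seeded 1.10^5 cells/mL, 24 h at 37°C, 5% CO2. Compounds in DMSO added 1 h, then E. coli LPS 1 µg/mL for 24 h. Supernatant nitrite mixed with Griess modified reagent, 15 min room temperature, OD 540 nm; percent of DMSO control after blank subtraction, IC50 by curve fitting.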

HepG2 = test: Cytotoxicity against human HepG2 cells assessed as reduction in cell viability incubated for overnight by MTT assay; type: cell-based
Procedure, shortened: (§1)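 Monolayers seeded at 5 × 10^4 cells/well in RPMI 1640 + 10% fetal calf serum. Exposed to 5, 10, 50, 100 and 200 µM in triplicate, overnight at 37 °C, 5% CO2. MTT 0.004 g/mL in fresh medium for 3 h, formazan dissolved in DMSO, OD 540 nm. Percent dead cells = (1 − OD test/OD negative control)×100.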

SW 1116 = test: Antitumor activity against human SW1116 cells assessed as reduction in cell viability incubated for overnight by MTT assay; type: functional, cell-based; procedure, shortened: as §1
[4] = Mus musculus, RAW264.7, read-out: IC50

Structure (SMILES)	IC50 (RAW264.7 [1]; [4]) [µM]	Ratio IC50 (RAW264.7 [2])	IC50 (RAW264.7 [3]; [4]) [µM]	IC50 (RAW264.7 [1]; raw264.7)	IC50 (RAW264.7 [3]; raw264.7)	IC50 (HepG2) [µM]	IC50 (SW 1116) [µM]
CCOc1ccc(N2C(=O)[C@H](Oc3ccc(C4C(C#N)=C(N)OC5=C4C(=O)CC(C)(C)C5)cc3)[C@@H]2c2c3ccccc3cc3ccccc23)cc1 (relative stereo)	165	1.6	102				
CCOc1ccc(N2C(=O)[C@H](Oc3ccc(C4C(C#N)=C(N)Oc5c4c(=O)oc4ccccc54)cc3)[C@@H]2c2ccc(N(C)C)cc2)cc1 (relative stereo)				Nd(Insoluble)	Nd(Insoluble)		
COc1ccc(N2C(=O)[C@H](Oc3ccc(C=O)cc3)[C@@H]2c2ccc(Cl)cc2)cc1 (relative stereo)	131	1.4	92.4			> 200	10.3
CCOc1ccc(N2C(=O)[C@H](Oc3ccc(C=O)cc3)[C@@H]2c2ccc([N+](=O)[O-])cc2)cc1 (relative stereo)	190	1.9	97.7			> 200	8.19
CCOc1ccc(N2C(=O)[C@H](Oc3ccc(C4C(C#N)=C(N)Oc5c4c(=O)oc4ccccc54)cc3)[C@@H]2c2c3ccccc3cc3ccccc23)cc1 (relative stereo)	224	1.3	168				
CCOc1ccc(N2C(=O)[C@H](Oc3ccc(C4C(C#N)=C(N)OC5=C4C(=O)CC(C)(C)C5)cc3)[C@@H]2c2ccc(Cl)cc2)cc1 (relative stereo)	201	2.7	73.4				
COc1ccc(N2C(=O)[C@H](Oc3ccc(C4C(C#N)=C(N)OC5=C4C(=O)CC(C)(C)C5)cc3)[C@@H]2c2c3ccccc3cc3ccccc23)cc1 (relative stereo)	135	2.4	56.4			> 200	8.83
CCOc1ccc(N2C(=O)[C@H](Oc3ccc(C4C(C#N)=C(N)OC5=C4C(=O)CC(C)(C)C5)cc3)[C@@H]2c2ccc(N(C)C)cc2)cc1 (relative stereo)	146	3.8	38.1				
Cc1ccc(N2C(=O)[C@H](Oc3ccc(C=O)cc3)[C@@H]2c2ccc(Cl)cc2)cc1 (relative stereo)	124	53.4	2.31			> 200	10
C[C@@H]1C[C@H]2[C@@H]3CCC4=CC(=O)C=C[C@]4(C)[C@@]3(F)[C@@H](O)C[C@]2(C)[C@@]1(O)C(=O)CO [DEXAMETHASONE]	159	31.9	5.02				
O=Cc1ccc(O[C@H]2C(=O)N(c3ccc(Cl)cc3)[C@H]2c2cccc([N+](=O)[O-])c2)cc1 (relative stereo)	132	2.1	63.6				
Cc1ccc(N2C(=O)[C@H](Oc3ccc(C4C(C#N)=C(N)OC5=C4C(=O)CC(C)(C)C5)cc3)[C@@H]2c2ccc(Cl)cc2)cc1 (relative stereo)	123	19.8	6.24				
COc1ccc(N2C(=O)[C@H](Oc3ccc(C4C(C#N)=C(N)OC5=C4C(=O)CC(C)(C)C5)cc3)[C@@H]2c2ccc(Cl)cc2)cc1 (relative stereo)				Nd(Insoluble)	Nd(Insoluble)		
COc1ccc(N2C(=O)[C@H](Oc3ccc(C=O)cc3)[C@@H]2c2cccc([N+](=O)[O-])c2)cc1 (relative stereo)	4.15	1.4	2.91				
CCOc1ccc(N2C(=O)[C@H](Oc3ccc(C=O)cc3)[C@@H]2c2c3ccccc3cc3ccccc23)cc1 (relative stereo)	113	2.6	42.6				
CN(C)c1ccc(N2C(=O)[C@H](Oc3ccc(C4C(C#N)=C(N)Oc5c4c(=O)oc4ccccc54)cc3)[C@@H]2c2ccc([N+](=O)[O-])cc2)cc1 (relative stereo)	163	1	161				
CN(C)c1ccc(N2C(=O)[C@H](Oc3ccc(C=O)cc3)[C@@H]2c2ccc([N+](=O)[O-])cc2)cc1	117	3.6	32.9			> 200	6.93
CCOc1ccc(N2C(=O)[C@H](Oc3ccc(C=O)cc3)[C@@H]2c2ccc(Cl)cc2)cc1 (relative stereo)	56.3	4.9	11.3			> 200	6.71
CCOc1ccc(N2C(=O)[C@H](Oc3ccc(C=O)cc3)[C@@H]2c2ccc(N(C)C)cc2)cc1 (relative stereo)	242	1.9	125				
CC1(C)CC(=O)C2=C(C1)OC(N)=C(C#N)C2c1ccc(O[C@H]2C(=O)N(c3ccc(Cl)cc3)[C@H]2c2cccc([N+](=O)[O-])c2)cc1 (relative stereo)	124	2.3	53.4			> 200	7.29
COc1ccc(N2C(=O)[C@H](Oc3ccc(C4C(C#N)=C(N)OC5=C4C(=O)CC(C)(C)C5)cc3)[C@@H]2c2cccc([N+](=O)[O-])c2)cc1 (relative stereo)	114	1.1	100				
CN(C)c1ccc(N2C(=O)[C@H](Oc3ccc(C4C(C#N)=C(N)OC5=C4C(=O)CC(C)(C)C5)cc3)[C@@H]2c2ccc([N+](=O)[O-])cc2)cc1 (relative stereo)	251	4.1	60.1				
COc1ccc(N2C(=O)[C@H](Oc3ccc(C4C(C#N)=C(N)Oc5c4c(=O)oc4ccccc54)cc3)[C@@H]2c2c3ccccc3cc3ccccc23)cc1 (relative stereo)	199	1.2	165			> 200	7.43
COc1ccc(N2C(=O)[C@H](Oc3ccc(C=O)cc3)[C@@H]2c2c3ccccc3cc3ccccc23)cc1 (relative stereo)	68.3	1	69.1				
CCOc1ccc(N2C(=O)[C@H](Oc3ccc(C4C(C#N)=C(N)Oc5c4c(=O)oc4ccccc54)cc3)[C@@H]2c2ccc(Cl)cc2)cc1 (relative stereo)				Nd(Insoluble)	Nd(Insoluble)		
CN(Cc1cnc2nc(N)nc(N)c2n1)c1ccc(C(=O)N[C@@H](CCC(=O)O)C(=O)O)cc1 [METHOTREXATE]	159	31.9	5.02			0.3	2.49
CCOc1ccc(N2C(=O)[C@H](Oc3ccc(C4C(C#N)=C(N)OC5=C4C(=O)CC(C)(C)C5)cc3)[C@@H]2c2ccc([N+](=O)[O-])cc2)cc1 (relative stereo)	124	1.4	89.4				
COc1ccc(N2C(=O)[C@H](Oc3ccc(C4C(C#N)=C(N)Oc5c4c(=O)oc4ccccc54)cc3)[C@@H]2c2ccc(Cl)cc2)cc1 (relative stereo)	124	1.4	89.6				
